The values below come from ChEMBL document CHEMBL1124780, “Phenyl selenones: alkyl transfer by selenium-carbon bond cleavage” (J Med Chem, 1990).

A short description of data set [1]: Half-life after NBP alkylation. Format: ADME. Put shortly: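 NBP alkylation at 37 °C in aqueous acetone (52.2:47.8, v/v) with 40.6 mM NBP (pseudo-first-order excess), 17.4 mM Tris-HCl pH 7.4, and 0.087 or 0.174 mM alkylating agent. First-order rate constants were taken from plots of log(percent remaining alkylating species) vs time. Adduct was read at 560 nm after triethylamine alkalization.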

A short description of data set [2]: Pseudo first order rate constant of NBP alkylation was determined at 37 degree Centigrade. It counts as ADME. In short, it runs like this:
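Alkylating agent (0.087 or 0.174 mM) reacted at 37 °C with 4-(4-nitrobenzyl)pyridine (40.6 mM, pseudo-first-order excess). Medium was aqueous acetone (52.2:47.8 v/v) with 17.4 mM Tris-HCl, pH 7.4. k' was taken from plots of log(% remaining alkylating species) vs time.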

The subject of data set [3] is CCRF-CEM. The experiment in a line: In vitro growth inhibition against CCRF-CEM human lymphoblast cells. It counts as functional, cell-based. In short, it runs like this: (§1)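 Cells were exposed to drug in vitro for 48 h (L1210 murine leukemia; CCRF-CEM human lymphoblast). The value is the drug concentration giving 50% growth inhibition.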
Data set [4] relates to L1210. Briefly: In vitro growth inhibition against L1210 murine leukemia cells. It counts as functional, cell-based. The note with it: Mus musculus. In short, it runs like this:
as §1

Data set [5] deals with A2780. Briefly: In vitro cytotoxicity was determined against A2780 human ovarian cell line using NCI screen. Format: functional, cell-based.
The subject of data set [6] is A498. Briefly: In vitro cytotoxicity was determined against A 498 human renal tumor cell line using NCI screen. Format: functional, cell-based.
Data set [7] concerns CCRF-SB. Briefly: In vitro cytotoxicity was determined against CCRF-SB human leukemia cell line using NCI screen. It counts as functional, cell-based.
The species named for data set [8] is Homo sapiens. Briefly: In vitro cytotoxicity was determined against CALU 3 human non-small cell lung carcinoma cell line using BACTEC screen. Format: functional.
Data set [9] concerns CCRF-CEM. Briefly: In vitro cytotoxicity was determined against CCRF-CEM human leukemia cell line using NCI screen. It counts as functional, cell-based.
The subject of data set [10] is COLO 320. Briefly: In vitro cytotoxicity was determined against COLO 320 human colon tumor cell line using BACTEC screen. Format: functional, cell-based.
In data set [11] the test system is COLO 320. Briefly: In vitro cytotoxicity was determined against COLO 320 DM human colon tumor cell line using NCI screen. Format: functional, cell-based.
Data set [12] has as its system IGROV-1. Briefly: In vitro cytotoxicity was determined against IGROVI human ovarian cell line using NCI screen. It counts as functional, cell-based.
Data set [13] concerns HCT-116. The experiment in a line: In vitro cytotoxicity was determined against COLO 320 DM,HCT-15, COLO-205, HCT116 HCC 2998, KM20L2, KM12 human colon tumor cell line using NCI screen. Format: functional, cell-based.
For data set [14], the system named is NCI-H460. The experiment in a line: In vitro cytotoxicity was determined against H460 human non-small cell lung carcinoma cell line using NCI screen. It counts as functional, cell-based.
Data set [15] has as its system HCT-15. Briefly: In vitro cytotoxicity was determined against HCT-15 human colon tumor cell line using NCI screen. It counts as functional, cell-based.
For data set [16], the system named is HOP-62. Briefly: In vitro cytotoxicity was determined against HOP-62 human non-small cell lung carcinoma cell line using NCI screen. Format: functional, cell-based.
Data set [17] concerns HT-29. Briefly: In vitro cytotoxicity was determined against HT-29 human colon tumor cell line using BACTEC screen. Format: functional, cell-based.
Data set [18] relates to NCI-H23. The experiment in a line: In vitro cytotoxicity was determined against H23 human non-small cell lung carcinoma cell line using NCI screen. Format: functional, cell-based.
For data set [19], the system named is HCC 2998. The experiment in a line: In vitro cytotoxicity was determined against HCC 2998 human colon tumor cell line using NCI screen. Format: functional, cell-based.
For data set [20], the system named is Hs-578T. The experiment in a line: In vitro cytotoxicity was determined against Hs 578.T human breast tumor cell line using BACTEC screen. Format: functional, cell-based.
In data set [21] the test system is KM-20L2. Briefly: In vitro cytotoxicity was determined against KM20L2 human colon tumor cell line using NCI screen. It counts as functional, cell-based.
Data set [22] relates to K562. Briefly: In vitro cytotoxicity was determined against K-562 human leukemia cell line using NCI screen. It counts as functional, cell-based.
Data set [23] relates to M19-MEL. Briefly: In vitro cytotoxicity was determined against M19-MEL human melanoma cell line using NCI screen. Format: functional, cell-based.
For data set [24], the system named is KM12. Briefly: In vitro cytotoxicity was determined against KM12 human colon tumor cell line using NCI screen. Format: functional, cell-based.
Data set [25] concerns LOX IMVI. Briefly: In vitro cytotoxicity was determined against LOX human melanoma cell line using NCI screen. It counts as functional, cell-based.
In data set [26] the test system is Malme-3M. Briefly: In vitro cytotoxicity was determined against MALME-3M human melanoma cell line using NCI screen. Format: functional, cell-based.
In data set [27] the test system is MCF7. The experiment in a line: In vitro cytotoxicity was determined against MCF-7M human breast tumor cell line using BACTEC screen. It counts as functional, cell-based.
The test system of data set [28] is MOLT-4. Briefly: In vitro cytotoxicity was determined against MOLT-4 human leukemia cell line using NCI screen. Format: functional, cell-based.
Data set [29] deals with OVCAR-5. The experiment in a line: In vitro cytotoxicity was determined against OVCAR5 human ovarian cell line using NCI screen. It counts as functional, cell-based.
For data set [30], the system named is OM-1. Briefly: In vitro cytotoxicity was determined against OM-1 human colon tumor cell line using BACTEC screen. It counts as functional, cell-based.
Data set [31] relates to RPMI-8226. Briefly: In vitro cytotoxicity was determined against RPMI 8226 human leukemia cell line using NCI screen. Format: functional, cell-based.
Data set [32] deals with SF-268. Briefly: In vitro cytotoxicity was determined against SF-268 human CNS tumor cell line using NCI screen. Format: functional, cell-based.
In data set [33] the test system is SNB-19. Briefly: In vitro cytotoxicity was determined against SNB19 human CNS tumor cell line using NCI screen. Format: functional, cell-based.
In data set [34] the test system is SNB-78. Briefly: In vitro cytotoxicity was determined against SNB78 human CNS tumor cell line using NCI screen. It counts as functional, cell-based.
The subject of data set [35] is SF-539. The experiment in a line: In vitro cytotoxicity was determined against SF-539 human CNS tumor cell line using NCI screen. It counts as functional, cell-based.
Data set [36] deals with SN12C. Briefly: (§2) In vitro cytotoxicity was determined against SN12 KI human renal tumor cell line using NCI screen. Format: functional, cell-based.
Data set [37] deals with SK-MEL-5. The experiment in a line: In vitro cytotoxicity was determined against SK-MEL-5 human melanoma cell line using NCI screen. It counts as functional, cell-based.
The species entered for data set [38] is Homo sapiens. The experiment in a line: In vitro cytotoxicity was determined against SKLU human non-small cell lung carcinoma cell line using BACTEC screen. Format: functional.
Data set [39] deals with SK-MES-1. The experiment in a line: In vitro cytotoxicity was determined against SKMES human non-small cell lung carcinoma cell line using BACTEC screen. Format: functional, cell-based.
Data set [40] has as its system SK-MEL-28. The experiment in a line: In vitro cytotoxicity was determined against SK-MEL-28 human melanoma cell line using NCI screen. It counts as functional, cell-based.
Data set [41] deals with TE-671. The experiment in a line: In vitro cytotoxicity was determined against TE671 human CNS tumor cell line using NCI screen. It counts as functional, cell-based.
For data set [42], the system named is UO-31. Briefly: In vitro cytotoxicity was determined against UO-31 human renal tumor cell line using NCI screen. Format: functional, cell-based.
Data set [43] concerns U-251. The experiment in a line: In vitro cytotoxicity was determined against U251 human CNS tumor cell line using NCI screen. Format: functional, cell-based.
Data set [44] has as its system UACC-257. The experiment in a line: In vitro cytotoxicity was determined against UACC-257 human melanoma cell line using NCI screen. Format: functional, cell-based.
For data set [45], the system named is UACC-62. The experiment in a line: In vitro cytotoxicity was determined against UACC-62 human melanoma cell line using NCI screen. It counts as functional, cell-based.
The subject of data set [46] is HOP-18. Briefly: In vitro cytotoxicity was determined against HOP-18 human non-small cell lung carcinoma cell line using NCI screen. Format: functional, cell-based.
Data set [47] relates to HOP-19. The experiment in a line: In vitro cytotoxicity was determined against HOP-19 human non-small cell lung carcinoma cell line using NCI screen. It counts as functional, cell-based.
The subject of data set [48] is SK-MEL-2. Briefly: In vitro cytotoxicity was determined against SK-MEL-2 human melanoma cell line using NCI screen. Format: functional, cell-based.
Data set [49] concerns SN12C. The description is as §2. It counts as functional, cell-based. This is another data set of the same source.
Data set [50] has as its system SK-OV-3. Briefly: In vitro cytotoxicity was determined against SKOV-3 human ovarian cell line using NCI screen. It counts as functional, cell-based.
Data set [51] relates to SF-295. The experiment in a line: In vitro cytotoxicity was determined against SF-295, U251, SNB19 human CNS tumor cell line using NCI screen. Format: functional, cell-based.
Data set [52] concerns COLO 205. The experiment in a line: In vitro cytotoxicity was determined against COLO-205 human colon tumor cell line using NCI screen. It counts as functional, cell-based.

For the compound `O=S(=O)(CCCl)c1ccccc1`, the half-life in data set [1] is > 96 h. In addition, the k' in data set [2] is < 0.00012 min⁻¹. Also, the results for the IC50 in data set [3] and in data set [4] were 2.25 µM and 2.3 µM, respectively.
`O=C(O)CCCc1ccc(N(CCCl)CCCl)cc1` [CHLORAMBUCIL]: the half-life in [1] is 7.75 h. The compound also showed a k' in data set [2] of 0.00149 min⁻¹.
In data set [1], `CS(=O)(=O)OCCC[Se](=O)(=O)c1ccccc1` gave a half-life of 9.55 h. Also, in data set [2], the k' amounted to 0.00121 min⁻¹. Besides, the concentration for half-maximal inhibition (IC50) in [3] amounted to 0.9 µM; in data set [4], 1.2 µM.
Turning to `ClCC[Se]c1ccccc1`, the half-life in [1] was 0.031 h.
`COc1ccc([Se](=O)(=O)CCCl)cc1`: in data set [1], the half-life was 9.25 h. This compound also showed a k' in data set [2] of 0.00125 min⁻¹. Besides, the IC50 in data set [3] was determined as 0.14 µM; in data set [4], 0.36 µM.
As to `CS(=O)(=O)CS(=O)(=O)OCCCl`, the half-life in data set [1] was 9.4 h. Further, the k' in data set [2] amounted to 0.00123 min⁻¹. Also, the 50% inhibitory concentration (IC50) in data set [4] worked out at 3 µM.
In the case of `ClCC[Se]CCCl`, the half-life in data set [1] was 0.004 h.
Turning to `O=[N+]([O-])c1ccc([Se](=O)(=O)CCCl)cc1`, the half-life in [1] was 1.08 h. In addition, the k' in [2] was 0.0104 min⁻¹. Moreover, the values for the IC50 in data set [3] and in data set [4] were 0.4 µM and 0.9 µM, respectively.
`O=[Se](=O)(CCCl)c1ccccc1`: the IC50 in data set [5] worked out at 7.8 µM; in data set [6], 4.6 µM; in data set [7] it was 0.45 µM; in data set [8], 2.2 µM; in [3] it was 0.15 µM; in [9] it was 0.45 µM. The IC50 in [10] turned out to be 1.2 µM; in data set [11], 2.3 µM; in data set [12] it was 7.8 µM; in [13], 2.3 µM; in data set [14], 4.3 µM; in data set [15], 2.3 µM. In addition, the IC50 in [16] stood at 4.3 µM; in [17], 1.9 µM; in data set [18] it was 4.3 µM; in [19], 2.3 µM; in [20], 0.9 µM; in data set [21] it was 2.3 µM. Besides, the IC50 in data set [22] is 0.45 µM; in data set [23], 3.7 µM; in data set [24], 2.3 µM; in [25] it was 3.7 µM; in data set [4], 0.55 µM; in [26], 3.7 µM. For the same compound, the IC50 was > 4 µM in [27]; 0.45 µM in data set [28]; 7.8 µM in data set [29]; > 4 µM in data set [30]; 0.45 µM in data set [31]; 6 µM in data set [32]. The IC50 amounted to 6 µM in [33]; 6 µM in data set [34]; 6 µM in data set [35]; 4.6 µM in data set [36]; 3.7 µM in data set [37]; 0.06 µM in [38]. The 50% inhibitory concentration (IC50) is 0.15 µM in data set [39]; 3.7 µM in data set [40]; 6 µM in data set [41]; 4.6 µM in [42]; 6 µM in data set [43]; 3.7 µM in data set [44]. Besides, the IC50 in data set [45] is 3.7 µM; in data set [46], 4.3 µM; in data set [47] it was 4.3 µM; in data set [48], 3.7 µM; in [49], 4.6 µM; in data set [50], 7.8 µM. Moreover, the 50% inhibitory concentration (IC50) in [51] worked out at 6 µM; in data set [52], 2.3 µM. For the same compound, in data set [1], the half-life was 8.37 h. Also, the k' in data set [2] came out at 0.00138 min⁻¹.
Take `O=[Se](O)c1ccccc1` [BENZENE SELENOIC ACID]: inhibition in data set [4] was half-maximal at 3 µM (IC50). This lies in the single-digit micromolar range.
The compound `CC[Se](=O)(=O)c1ccccc1` showed a half-life in data set [1] of 4.67 h. The k' in data set [2] is 0.00248 min⁻¹. Moreover, the figures for the IC50 in [3] and in data set [4] were 10 µM and 5 µM, respectively.

In general, half-life refers to how long it takes for the measured level to halve. Low values mean fast loss, high ones slow loss. By IC50 is commonly meant the concentration that gives 50% inhibition. High values mean weaker potency, low ones greater potency.
